From ChEMBL document CHEMBL1208790, “Exploration of a new series of CCR5 antagonists: multi-dimensional optimization of a sub-series containing N-substituted pyrazoles” (Bioorg Med Chem Lett, 2010)

Assay: Lipophilicity, log D of the compound at pH 7 by shake flask method
Type: physicochemical
Details: buffer
Summary of the method: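 High-throughput shake-flask log D determination at pH 7.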

logD | Structure (SMILES)
1.9 | Cc1ccnc(C)c1C(=O)N1C[C@H]2CN(CC[C@H](NC(=O)C3CCCC3)c3ccccc3)C[C@H]2C1
1.37 | Cc1ncnc(C)c1C(=O)N1C[C@H]2CN(CC[C@H](NC(=O)C3CCCC3)c3ccccc3)C[C@H]2C1
1.89 | Cc1cc(C#N)nc(C)c1C(=O)N1C[C@H]2CN(CC[C@H](NC(=O)C3CCCC3)c3ccccc3)C[C@H]2C1
2.92 | Cc1nn(-c2ccccc2)c(C)c1C(=O)N1C[C@H]2CN(CC[C@H](NC(=O)C3CCCC3)c3ccccc3)C[C@H]2C1
